# Sampled rows, rich in hits. Any-hit rate of the full collection: about 2.4%.
# VIM-2 inhibitor: VIM-2 metallo-beta-lactamase inhibitors, primary screen, biochemical, epi-absorbance readout, Pseudomonas aeruginosa enzyme | purified VIM-2, nitrocefin hydrolysis, epi-absorbance fluorescence | inhibition, % at 5.6 µM | 0.89% of 290,000 active;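 active means inhibition above the mean of all tested compounds plus 3 SD, cutoff set per screening run, cut at about 7.5% in these data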;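 further: red hydrolysis product quenches plate fluorescence so inhibitors raise well fluorescence; 0% = enzyme with DMSO and 100% = DMSO without enzyme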
# M18AAP inhibitor: PfM18AAP inhibitors, malaria aminopeptidase, primary screen, biochemical, QFRET, recombinant enzyme | M18 aspartyl aminopeptidase (Plasmodium falciparum 3D7) | H-Glu-NHMec fluorogenic cleavage | inhibition, % at 7.35 µM | 1.2% of 290,000 active;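 active means inhibition above the campaign mean inhibition over all tested compounds plus 3 SD, cut at about 28% in these data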;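 further: 0% = plate median of test compound wells and 100% = 2 mM ZnCl2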
# sPLA2-III inh: human group III sPLA2 inhibitors, primary screen, biochemical, QFRET, BODIPY PC-A2 liposome substrate; inhibition, % at 12.2 µM; QFRET BODIPY PC-A2 liposome hydrolysis, fluorescence; Group 3 secretory phospholipase A2 (Homo sapiens), Q9NZ20; AID 743126, 2013; 0.56% of 370,000 active;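 active means inhibition above mean plus 3 SD of compounds lying within the high and low control bounds, cut at about 19% in these data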;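 further: 0% = median of test compound wells and 100% = no enzyme DMSO wells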
# Target sequence (Q9NZ20 whole entry, looked up): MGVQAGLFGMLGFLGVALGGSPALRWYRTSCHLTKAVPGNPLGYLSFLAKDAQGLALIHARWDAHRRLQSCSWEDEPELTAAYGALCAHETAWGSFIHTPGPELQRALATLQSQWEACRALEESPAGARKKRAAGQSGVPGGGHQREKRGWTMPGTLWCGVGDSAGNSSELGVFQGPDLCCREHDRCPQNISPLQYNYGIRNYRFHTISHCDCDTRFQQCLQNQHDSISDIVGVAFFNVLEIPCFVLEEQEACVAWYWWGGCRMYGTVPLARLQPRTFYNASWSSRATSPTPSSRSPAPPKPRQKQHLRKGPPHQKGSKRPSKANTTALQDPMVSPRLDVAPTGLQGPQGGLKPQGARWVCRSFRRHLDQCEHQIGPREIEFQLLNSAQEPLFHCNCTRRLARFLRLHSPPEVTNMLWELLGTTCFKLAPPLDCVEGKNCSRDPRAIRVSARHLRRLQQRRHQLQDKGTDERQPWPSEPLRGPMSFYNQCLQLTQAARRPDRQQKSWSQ
# IMP-1 inh: IMP-1 metallo-beta-lactamase inhibitors, primary screen, biochemical, epi-absorbance readout, Pseudomonas aeruginosa enzyme | metallo-beta-lactamase IMP-1 (Pseudomonas aeruginosa) | purified IMP-1, nitrocefin hydrolysis, epi-absorbance fluorescence | inhibition, % at 5.6 µM | 0.45% of 290,000 active;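 active means inhibition above the mean plus 3 SD of all compounds in the same screening run, cut at about 4.5% in these data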;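 further: 0% = IMP-1 with DMSO and 100% = DMSO wells lacking enzyme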
#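 System: purified recombinant IMP-1 beta-lactamase. Medium: Zinc- and detergent-supplemented HEPES buffer, pH 7.1. Compound: one 5.6 µM dose […]. Schedule: 15 min preincubation plus 25 min reaction at 25 °C. Technique: Epi-absorbance fluorescence, 480 nm excitation, 530 nm emission.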
# * marks the source's active call; other numbers are inactive results; · = no result given.
SMILES,VIM-2 inhibitor,M18AAP inhibitor,sPLA2-III inh,IMP-1 inh
N#CC1=C(N)N(c2ccccc2)C2=C(C(=O)CCC2)C1c1cccs1 (stereo not given),-6,29*,-5,-2
CN(C)C(=O)/C(=C\c1ccc(-c2cccc([N+](=O)[O-])c2)o1)NC(=O)c1ccccc1,9.2*,0,-5,1
COC(=O)c1sccc1NC(=O)C1CC2CCC1C2 (stereo not given),-4,4,-11,48*
COc1ccc(NC(=S)NC(NC(=O)c2ccc(Cl)cc2Cl)C(Cl)(Cl)Cl)c([N+](=O)[O-])c1 (stereo not given),-2,3,3,-3
OC(c1ccc(Cl)c(F)c1)c1ncc(-c2cccc(F)c2)[nH]1 (stereo not given),·,·,1,·
O=C(O)c1ccccc1C(=O)NNc1ccc(Cl)cc1,-1,2,-2,-2
CCc1n[nH]c(=S)n1/N=C/c1ccc(-c2ccc(Br)cc2)o1,·,·,2,·
C/C(=N/Nc1nc(C)cc(-c2ccccc2)n1)c1ccco1,-3,13,2,0
CC(C)N(Cc1cn(Cc2ccccc2)nn1)S(=O)(=O)c1ccc(F)cc1Br,·,·,0,·
Cc1c(Cl)cccc1NS(=O)(=O)c1ccc2c(c1)C1C=CCC1C(c1ccc(C(=O)O)cc1)N2 (stereo not given),-1,6,·,30*
COC(=O)c1ccc(NCc2c(O)ccc(O)c2Br)cc1Cl,·,·,34*,·
COC(=O)c1cc(-c2cccc(C#N)c2)c(=O)n2c1CCC2,·,·,16,·
Cc1sc(/N=C/c2c(O)ccc3ccccc23)c(C#N)c1C,-2,10,·,1
CC1=NNC(=O)/C1=C\c1cn(-c2ccccc2)nc1-c1cccs1,-6,45*,-16,-2
Cc1ccc(NC(=O)CN(C)C(=O)CCC(=O)c2cccs2)cc1,-2,1,12,8.9*
O=C(CC1C(=O)NCCN1Cc1cccc(F)c1)NCCCCCN1CCOCC1 (stereo not given),-1,19,1,-2
Cc1ccc(N2C(=O)c3cccc4c(N)ccc(c34)C2=O)c2cccnc12,5,-1,-51,5.7*
Oc1c(C=C2N=c3ccccc3=N2)sc(=S)n1-c1ccccc1,1,15,4,1
O=C(Nc1ccc(Cl)cc1C(=O)NCc1cccnc1)c1ccco1,0,-4,0,3
c1ccc(-n2nnnc2Oc2ccc(-n3ccnc3)cc2)cc1,11*,6,0,-4
COC(=O)C1CN(Cc2cn(Cc3ccc(F)cc3)nn2)CCS(=O)(=O)N1Cc1ccc(C)cc1 (stereo not given),·,·,-2,·
Cc1ccc(-n2c(=S)[nH]c3[nH]ncc3c2=O)cc1,-4,21,-4,-2
CCn1c(CCCc2ccc(OC)c(C)c2)n[nH]c1=S,-2,29*,17,-2
CCCCS/C(N)=N/N=C/c1cc(C)ccc1O,-7,29*,12,-2
CCOC(=O)c1cnc(-n2nc(C)cc2C)nc1NC,8.1*,1,-2,-4
SMILES,VIM-2 inhibitor,M18AAP inhibitor,sPLA2-III inh,IMP-1 inh
CCn1c(=O)n(CC)c2cc(N3CCCC3)c(NC(=O)c3cc(Br)ccc3OC)cc21,-1,30*,7,-2
Cn1cc(/C=C2\SC(=O)NC2=S)c2ccccc21,4,13,11,5.3*
N#CCCN(NC1=NS(=O)(=O)c2ccccc21)C(=O)c1ccccc1Br,-2,2,·,-3
Cc1ccc(C(=O)N/C(=C/c2ccco2)C(=O)N2CCCCCC2)cc1,-3,11,-7,-1
Cc1cc(Nc2cccc(C)c2C)n2nc(C)nc2n1,10*,0,4,0
COC(=O)[C@]12C[C@H](CC(=O)N3CCOCC3)C(=O)N(Cc3ccco3)C1=C[C@H](C(C)C)O[C@@H]2C1CC1,·,·,3,·
CCN(CC)C(=O)CN1C(=O)/C(=C/c2ccccc2)SC1=S,-1,-4,-6,-2
Cc1n[nH]c(=S)n1/N=C/c1ccc(-c2ccccc2[N+](=O)[O-])o1,1,7,8,-3
CC(=O)Nc1ccc(N2C(=O)CSC2c2ccccc2)cc1 (stereo not given),-6,2,-5,4.8*
Cc1cccc(NS(=O)(=O)c2ccc(C)c(C(=O)NCC(c3ccco3)N3CCCCC3)c2)c1 (stereo not given),·,·,-28,·

# Bioassay records deposited in PubChem by The Scripps Research Institute Molecular Screening Center.
